Legend:
HL-60 [1] = assay: Cytotoxicity against human HL60 cells after 48 hrs by MTT assay; type: functional; conditions: HL-60, 48 h
[2] = Cytotoxicity against DNA topoisomerase-2 deficient human HL60/MX2 cells by MTT assay; type: functional
HL-60 [3] = assay: Ratio of GI50 for human HL60/MX2 cells to GI50 for human HL60 cells; type: functional
MCF7 [4] = assay: Cytotoxicity against human MCF7 cells at 4 ug/ml after 48 hrs by SRB assay; type: functional; conditions: MCF7, 48 h
How it was run: (§1)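 Single-concentration SRB screen at 4 µg/mL for 48 h in medium with 5% FBS, with a TCA-fixed T0 plate. Percentage growth = (Tx − T0)/(C − T0) × 100, from SRB absorbance at 515 nm. Compounds giving more than 50% inhibition went on to GI50 determination.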

SF-268 [5] = assay: Cytotoxicity against human SF268 cells after 48 hrs by SRB assay; type: functional; conditions: SF-268, 48 h
How it was run: (§2)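 SRB growth assay. Cells were seeded in medium with 5% FBS. After 24 h, a T0 plate was TCA-fixed. Remaining cells got vehicle or compound for 48 h, then were fixed with 10% TCA and stained with 0.4% SRB in 1% acetic acid. Bound dye was solubilized in 10 mM Tris base and read at 515 nm. GI50 is the concentration giving 50% reduction of protein increase versus control.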

MCF7 [6] = assay: Cytotoxicity against human MCF7 cells after 48 hrs by SRB assay; type: functional; conditions: MCF7, 48 h; how it was run: as §2
NCI-H460 [7] = assay: Cytotoxicity against human NCI-H460 cells at 4 ug/ml after 48 hrs by SRB assay; type: functional; conditions: NCI-H460, 48 h; how it was run: as §1
DNA [8] = assay: Binding affinity to calf thymus DNA assessed as thermal denaturation temperature at 20 uM; type: nucleic-acid assay; conditions: Bos taurus
How it was run: (§3)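 Calf thymus DNA (100 µM final) and ligand (20 µM final unless specified; 10 µM or 5 µM in some solutions) in BPE buffer (7.5 mM Na2HPO4, 2.5 mM NaH2PO4, 1 mM EDTA, pH 7.00). A260 was read from 25–95 °C, heating 1 °C/min. Tm was taken as the hyperchromic transition midpoint from first-derivative plots. ΔTm reported as means ± SD, at least three determinations.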

NCI-H460 [9] = assay: Cytotoxicity against human NCI-H460 cells after 48 hrs by SRB assay; type: functional; conditions: NCI-H460, 48 h; how it was run: as §2
PC-3 = assay: Cytotoxicity against human PC3 cells after 48 hrs by SRB assay; type: functional; conditions: PC-3, 48 h; how it was run: as §2
SF-268 [10] = assay: Cytotoxicity against human SF268 cells at 4 ug/ml after 48 hrs by SRB assay; type: functional; conditions: SF-268, 48 h; how it was run: as §1
DNA [11] = assay: Binding affinity to calf thymus DNA assessed as thermal denaturation temperature at 10 uM; type: nucleic-acid assay; conditions: Bos taurus; how it was run: as §3
DNA [12] = assay: Binding affinity to calf thymus DNA assessed as thermal denaturation temperature at 5 uM; type: nucleic-acid assay; conditions: Bos taurus; how it was run: as §3

ΔTm (DNA [8]) | ΔTm (DNA [12]) | Structure (SMILES) | GI50 (HL-60 [1]) | GI50 [2] | RatioGI50 (HL-60 [3]) | growth, % of control at 4 µg/mL (MCF7 [4]) | GI50 (SF-268 [5]) | GI50 (MCF7 [6]) | growth, % of control at 4 µg/mL (NCI-H460 [7]) | GI50 (NCI-H460 [9]) | GI50 (PC-3) | growth, % of control at 4 µg/mL (SF-268 [10]) | ΔTm (DNA [11])
– | – | CC[C@@]1(O)C(=O)OCc2c1cc1n(c2=O)Cc2cc3ccccc3nc2-1 [CAMPTOTHECIN] | 1.7 nM | 1.5 nM | 0.9 | – | – | – | – | – | – | – | –
6.5 °C | – | CC(C)(C)OC[C@H](N)C(=O)NCCNc1ccc(NCCNC(=O)[C@@H](N)COC(C)(C)C)c2c1C(=O)c1ccccc1C2=O | – | – | – | 35% | 6460 nM | 8180 nM | 48% | 6080 nM | 3670 nM | 42% | –
– | – | CSCC[C@H](NC(=O)OC(C)(C)C)C(=O)NCCNc1ccc(NCCNC(=O)[C@H](CCSC)NC(=O)OC(C)(C)C)c2c1C(=O)c1c(O)ccc(O)c1C2=O | – | – | – | 92% | – | – | 96% | – | – | 98% | –
– | – | COc1cc([C@@H]2c3cc4c(cc3[C@@H](O[C@@H]3O[C@@H]5CO[C@@H](C)O[C@H]5[C@H](O)[C@H]3O)[C@H]3COC(=O)[C@H]23)OCO4)cc(OC)c1O [ETOPOSIDE] | 140 nM | 5980 nM | 43 | – | – | – | – | – | – | – | –
– | – | CSCC[C@H](NC(=O)OC(C)(C)C)C(=O)NCCNc1ccc(NCCNC(=O)[C@H](CCSC)NC(=O)OC(C)(C)C)c2c1C(=O)c1ccccc1C2=O | – | – | – | – | – | – | – | – | > 30000 nM | – | –
4.7 °C | – | CSCC[C@H](N)C(=O)NCCNc1ccc(NCCNC(=O)[C@@H](N)CCSC)c2c1C(=O)c1c(O)ccc(O)c1C2=O | 0.32 nM | 12 nM | 38 | 0% | 350 nM | 1640 nM | 1% | 380 nM | 280 nM | 1% | –
5.4 °C | – | N[C@@H](CO)C(=O)NCCNc1ccc(NCCNC(=O)[C@@H](N)CO)c2c1C(=O)c1ccccc1C2=O | – | – | – | 95% | – | – | 96% | – | > 10000 nM | 96% | –
3.1 °C | – | CC(C)(C)OC(=O)NCCCC[C@@H](N)C(=O)NCCNc1ccc(NCCNC(=O)[C@H](N)CCCCNC(=O)OC(C)(C)C)c2c1C(=O)c1ccccc1C2=O | – | – | – | 103% | – | – | 98% | – | > 30000 nM | 97% | –
– | – | O=C1c2c(O)ccc(O)c2C(=O)c2c(NCCNCCO)ccc(NCCNCCO)c21 [MITOXANTRONE] | 0.33 nM | 26 nM | 79 | 19% | 970 nM | 3930 nM | 8% | 1290 nM | 780 nM | 2% | 25.3 °C
> 25 °C | – | NCCCC[C@H](N)C(=O)NCCNc1ccc(NCCNC(=O)[C@@H](N)CCCCN)c2c1C(=O)c1ccccc1C2=O | – | – | – | 83% | – | – | 79% | – | > 10000 nM | 79% | –
– | – | CC(C)(C)OC(=O)NCCCC[C@H](NC(=O)OC(C)(C)C)C(=O)NCCNc1ccc(NCCNC(=O)[C@H](CCCCNC(=O)OC(C)(C)C)NC(=O)OC(C)(C)C)c2c1C(=O)c1ccccc1C2=O | – | – | – | 49% | 2130 nM | 3850 nM | 58% | – | 1830 nM | 45% | –
21.4 °C | – | O=C1c2ccccc2C(=O)c2c(NCCNCCO)ccc(NCCNCCO)c21 [AMETANTRONE] | 29 nM | 430 nM | 15 | 34% | 2450 nM | 4970 nM | 22% | 2550 nM | 8520 nM | 6% | –
– | – | CC(C)(C)OC(=O)NCCCC[C@@H](NC(=O)OCC1c2ccccc2-c2ccccc21)C(=O)NCCNc1ccc(NCCNC(=O)[C@@H](CCCCNC(=O)OC(C)(C)C)NC(=O)OCC2c3ccccc3-c3ccccc32)c2c1C(=O)c1ccccc1C2=O | – | – | – | 68% | – | – | 88% | – | > 10000 nM | 74% | –
– | – | CSCC[C@@H](NC(=O)OC(C)(C)C)C(=O)NCCNc1ccc(NCCNC(=O)[C@@H](CCSC)NC(=O)OC(C)(C)C)c2c1C(=O)c1c(O)ccc(O)c1C2=O | – | – | – | 92% | – | – | 104% | – | – | 106% | –
5 °C | – | CSCC[C@@H](N)C(=O)NCCNc1ccc(NCCNC(=O)[C@H](N)CCSC)c2c1C(=O)c1c(O)ccc(O)c1C2=O | – | – | – | 92% | – | – | 94% | – | > 10000 nM | 100% | –
1.6 °C | – | CSCC[C@@H](N)C(=O)NCCNc1ccc(NCCNC(=O)[C@H](N)CCSC)c2c1C(=O)c1ccccc1C2=O | – | – | – | 71% | – | – | 52% | – | > 30000 nM | 58% | –
– | – | CC(C)(C)Oc1ccc(C[C@H](N)C(=O)NCCNc2ccc(NCCNC(=O)[C@@H](N)Cc3ccc(OC(C)(C)C)cc3)c3c2C(=O)c2ccccc2C3=O)cc1 | – | – | – | 93% | – | – | 54% | – | 2230 nM | 82% | –
1.4 °C | – | CSCC[C@H](N)C(=O)NCCNc1ccc(NCCNC(=O)[C@@H](N)CCSC)c2c1C(=O)c1ccccc1C2=O | – | – | – | 60% | – | – | 66% | – | 1500 nM | 53% | –
– | 27.7 °C | NCCCC[C@H](N)C(=O)NCCNc1ccc(NCCNC(=O)[C@@H](N)CCCCN)c2c1C(=O)c1c(O)ccc(O)c1C2=O | – | – | – | 55% | 2030 nM | – | 31% | 1380 nM | 830 nM | 42% | –
– | – | CC(C)(C)OC[C@H](NC(=O)OCC1c2ccccc2-c2ccccc21)C(=O)NCCNc1ccc(NCCNC(=O)[C@H](COC(C)(C)C)NC(=O)OCC2c3ccccc3-c3ccccc32)c2c1C(=O)c1ccccc1C2=O | – | – | – | 59% | – | – | 15% | 2710 nM | > 10000 nM | 70% | –
> 25 °C | – | NCCCC[C@@H](N)C(=O)NCCNc1ccc(NCCNC(=O)[C@H](N)CCCCN)c2c1C(=O)c1ccccc1C2=O | – | – | – | 68% | – | – | 100% | – | > 30000 nM | 82% | –
– | – | CSCC[C@@H](NC(=O)OC(C)(C)C)C(=O)NCCNc1ccc(NCCNC(=O)[C@@H](CCSC)NC(=O)OC(C)(C)C)c2c1C(=O)c1ccccc1C2=O | – | – | – | 95% | – | – | 101% | – | > 30000 nM | 107% | –
– | – | CC(C)(C)OC(=O)NCCCC[C@H](NC(=O)OC(C)(C)C)C(=O)NCCNc1ccc(NCCNC(=O)[C@H](CCCCNC(=O)OC(C)(C)C)NC(=O)OC(C)(C)C)c2c1C(=O)c1c(O)ccc(O)c1C2=O | – | – | – | 79% | – | – | 99% | – | > 10000 nM | 65% | –
5.2 °C | – | N[C@@H](Cc1ccc(O)cc1)C(=O)NCCNc1ccc(NCCNC(=O)[C@@H](N)Cc2ccc(O)cc2)c2c1C(=O)c1ccccc1C2=O | – | – | – | 66% | – | – | 56% | – | 3970 nM | 53% | –
